Data as given in ChEMBL document CHEMBL1145034.
One block for each molecule: values may come before it.

Columns and labels:
Rattus norvegicus = species: Rattus norvegicus; assay: Hydrolytic activity against esterase with hepatic microsomes relative to E16-1,2; conditions: Liver
[1] = biological target: T1, Estrogen receptor (Mus musculus) (UniProt O08537+P19785); assay: In vivo vaginal activity in ovariectomised mice at 50 ng vaginal dose as pg estradiol dose for equivalent effect
[2] = biological target: T1, Estrogen receptor (Mus musculus); assay: Vaginal activity relative to estradiol (E2); format: functional
How it was run: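 Female CD-1 mice ovariectomized; 1 week later, compound instilled intravaginally in 10 μL sesame oil. Vaginal reductase induction measured and compared with 50 pg E2. n = 5–6 per group, at least two separate occasions.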

[3] = biological target: T2, Estrogen receptor (Rattus norvegicus) (UniProt P06211+Q62986); assay: In vivo uterotropic activity at 100 ug subcutaneous dose in immature rats as ng estradiol dose for equivalent effect; format: functional, organism-based
How it was run: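 Immature (22-day) female Sprague–Dawley rats given daily subcutaneous injections in 0.1 mL sesame oil for 3 days, 100 μg total dose; controls received oil. Uteri removed, blotted and weighed on day 4. Compared with 5 ng E2 run concurrently; n = 5, usually 2 separate experiments.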

[4] = biological target: Estrogen receptor beta (Homo sapiens) (UniProt Q92731); assay: Binding of […] to human estrogen receptor beta ligand binding domain expressed in Escherichia coli
How it was run: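 Competitive binding against [3H]E2 using lysates of E. coli expressing human ERβ LBD (M214–Q530); incubated overnight at 0–2 °C. Result given as RBA versus E2 (E2 = 100); mean of 3 experiments, each in duplicate.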

[5] = biological target: T2, Estrogen receptor (Rattus norvegicus); assay: Uterotropic activity relative to estradiol (E2); format: functional, tissue-based; conditions: Uterus
How it was run: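 Immature female Sprague–Dawley rats, 22 days old, injected subcutaneously once a day for 3 days with test steroid in 0.1 mL sesame oil, 100 µg total dose; sesame oil controls; 5 ng E2 total run concurrently as reference. Uteri removed on day 4, blotted and weighed. n = 5, usually 2 separate experiments; activity expressed relative to E2.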

T1 sequence (O08537 whole entry, looked up): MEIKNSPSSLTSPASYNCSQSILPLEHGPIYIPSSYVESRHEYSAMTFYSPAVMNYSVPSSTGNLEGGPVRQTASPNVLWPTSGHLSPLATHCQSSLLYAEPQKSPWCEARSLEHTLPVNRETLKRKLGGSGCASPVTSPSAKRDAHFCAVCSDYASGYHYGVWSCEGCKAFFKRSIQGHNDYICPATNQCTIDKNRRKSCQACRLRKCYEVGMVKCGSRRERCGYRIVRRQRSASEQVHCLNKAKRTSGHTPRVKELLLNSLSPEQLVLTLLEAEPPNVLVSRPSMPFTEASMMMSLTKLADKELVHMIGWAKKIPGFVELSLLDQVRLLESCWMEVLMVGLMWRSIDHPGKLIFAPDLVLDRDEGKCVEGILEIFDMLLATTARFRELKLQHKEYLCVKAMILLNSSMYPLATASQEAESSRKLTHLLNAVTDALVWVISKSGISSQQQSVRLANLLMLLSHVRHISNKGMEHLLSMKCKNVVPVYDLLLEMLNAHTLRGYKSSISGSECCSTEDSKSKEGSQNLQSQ
T1 sequence (P19785 whole entry, looked up): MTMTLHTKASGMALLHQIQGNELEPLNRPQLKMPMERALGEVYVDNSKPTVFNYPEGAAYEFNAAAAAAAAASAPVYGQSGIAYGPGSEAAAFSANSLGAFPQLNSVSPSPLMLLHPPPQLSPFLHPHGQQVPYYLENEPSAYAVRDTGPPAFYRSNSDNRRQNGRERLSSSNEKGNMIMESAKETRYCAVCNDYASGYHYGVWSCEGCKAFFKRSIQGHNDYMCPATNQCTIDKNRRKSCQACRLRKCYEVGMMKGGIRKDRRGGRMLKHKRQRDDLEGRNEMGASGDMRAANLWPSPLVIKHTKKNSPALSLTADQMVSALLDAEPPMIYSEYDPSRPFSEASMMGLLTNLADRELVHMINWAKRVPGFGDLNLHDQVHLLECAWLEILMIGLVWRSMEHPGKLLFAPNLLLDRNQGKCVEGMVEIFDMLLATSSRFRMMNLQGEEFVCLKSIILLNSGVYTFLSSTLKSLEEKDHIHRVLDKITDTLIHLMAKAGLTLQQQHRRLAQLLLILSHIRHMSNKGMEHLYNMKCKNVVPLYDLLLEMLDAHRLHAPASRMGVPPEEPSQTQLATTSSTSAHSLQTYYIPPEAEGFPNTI
Estrogen receptor beta (Homo sapiens), sequence (Q92731 whole entry, the tested form may be a part): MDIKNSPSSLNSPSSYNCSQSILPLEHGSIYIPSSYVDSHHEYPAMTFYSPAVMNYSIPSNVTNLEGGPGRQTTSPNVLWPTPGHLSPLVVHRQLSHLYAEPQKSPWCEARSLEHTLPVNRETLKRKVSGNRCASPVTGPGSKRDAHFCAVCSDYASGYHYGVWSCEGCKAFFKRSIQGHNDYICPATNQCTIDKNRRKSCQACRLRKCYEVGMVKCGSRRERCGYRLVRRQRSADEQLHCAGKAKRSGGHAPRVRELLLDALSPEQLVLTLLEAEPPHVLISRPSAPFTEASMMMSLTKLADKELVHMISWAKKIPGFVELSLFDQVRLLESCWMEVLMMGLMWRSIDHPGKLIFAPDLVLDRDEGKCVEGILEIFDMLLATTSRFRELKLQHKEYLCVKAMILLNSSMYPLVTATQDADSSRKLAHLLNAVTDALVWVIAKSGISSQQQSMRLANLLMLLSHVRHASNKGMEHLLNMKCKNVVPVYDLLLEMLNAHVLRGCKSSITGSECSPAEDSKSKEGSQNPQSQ

Structure (SMILES): CCOC(=O)C[C@@H]1Cc2cc(O)ccc2[C@H]2CC[C@]3(C)[C@@H](O)CC[C@H]3[C@H]12
RHA (Rattus norvegicus): 70%

Structure (SMILES): C[C@]12CC[C@@H]3c4ccc(O)cc4C[C@@H](C(=O)OCCF)[C@H]3[C@@H]1CC[C@@H]2O
RHA (Rattus norvegicus): 0%

Structure (SMILES): CCOC(=O)C[C@H]1Cc2cc(O)ccc2[C@H]2CC[C@]3(C)[C@@H](O)CC[C@H]3[C@H]12
RHA (Rattus norvegicus): 0%

Structure (SMILES): COC(=O)C[C@@H]1Cc2cc(O)ccc2[C@H]2CC[C@]3(C)[C@@H](O)CC[C@H]3[C@H]12
RHA (Rattus norvegicus): 30%

Structure (SMILES): CCCCOC(=O)[C@@H]1Cc2cc(O)ccc2[C@H]2CC[C@]3(C)[C@@H](O)CC[C@H]3[C@@H]21
RHA (Rattus norvegicus): 0%

Structure (SMILES): CCOC(=O)[C@@H]1C[C@H]2[C@@H]3CCc4cc(O)ccc4[C@H]3CC[C@]2(C)[C@H]1O
RHA (Rattus norvegicus): 100% | Activity [4]: 0.3

Structure (SMILES): C[C@]12CC[C@@H]3c4ccc(O)cc4CC[C@H]3[C@@H]1CC[C@@H]2O
Activity [4]: 100

Structure (SMILES): CCOC(=O)[C@@H]1Cc2cc(O)ccc2[C@H]2CC[C@]3(C)[C@@H](O)CC[C@H]3[C@@H]21
Vaginal activity [1]: 22 | RHA (Rattus norvegicus): 0% | Activity [4]: 9 | Uterotropic activity [5]: 0.04 | Vaginal activity [2]: 0.44 | Uterotropic activity [3]: 4

Structure (SMILES): COC(=O)[C@@H]1Cc2cc(O)ccc2[C@H]2CC[C@]3(C)[C@@H](O)CC[C@H]3[C@@H]21
Vaginal activity [1]: 50 | RHA (Rattus norvegicus): 0% | Uterotropic activity [5]: 0.11 | Vaginal activity [2]: 1 | Uterotropic activity [3]: 10.5

Structure (SMILES): C[C@]12CC[C@@H]3c4ccc(O)cc4CC[C@H]3[C@@H]1C[C@@H](C(=O)OCCF)[C@@H]2O
Vaginal activity [1]: 21 | Uterotropic activity [5]: 0.02 | Vaginal activity [2]: 0.42 | Uterotropic activity [3]: 2

Structure (SMILES): CCOC(=O)CC[C@H]1C[C@]2(C)[C@@H](O)CC[C@H]2[C@@H]2CCc3cc(O)ccc3[C@@H]12
RHA (Rattus norvegicus): 542% | Activity [4]: 64

Structure (SMILES): COC(=O)CC[C@H]1C[C@]2(C)[C@@H](O)CC[C@H]2[C@@H]2CCc3cc(O)ccc3[C@@H]12
RHA (Rattus norvegicus): 64%

Structure (SMILES): CCCOC(=O)[C@@H]1Cc2cc(O)ccc2[C@H]2CC[C@]3(C)[C@@H](O)CC[C@H]3[C@@H]21
RHA (Rattus norvegicus): 0%

Structure (SMILES): CCOC(=O)C[C@H]1C[C@]2(C)[C@@H](O)CC[C@H]2[C@@H]2CCc3cc(O)ccc3[C@@H]12
RHA (Rattus norvegicus): 152% | Activity [4]: 70

Further lines, results first:

RHA (Rattus norvegicus): 7.8%
Structure (SMILES): CCCOC(=O)[C@H]1C[C@H](O)[C@@]2(C)CC[C@@H]3c4ccc(O)cc4CC[C@H]3[C@H]12

RHA (Rattus norvegicus): 7%
Structure (SMILES): CCCCOC(=O)[C@H]1C[C@H](O)[C@@]2(C)CC[C@@H]3c4ccc(O)cc4CC[C@H]3[C@H]12

RHA (Rattus norvegicus): 31%
Structure (SMILES): COC(=O)C[C@H]1C[C@H](O)[C@@]2(C)CC[C@@H]3c4ccc(O)cc4CC[C@H]3[C@H]12

RHA (Rattus norvegicus): 674%
Structure (SMILES): CCOC(=O)CC[C@H]1C[C@H](O)[C@@]2(C)CC[C@@H]3c4ccc(O)cc4CC[C@H]3[C@H]12

Vaginal activity [1]: 19 | RHA (Rattus norvegicus): 1.7% | Vaginal activity [2]: 0.38 | Uterotropic activity [3]: 0
Structure (SMILES): COC(=O)[C@H]1CC(O)[C@@]2(C)CC[C@@H]3c4ccc(O)cc4CC[C@H]3[C@H]12 (stereo partly specified)

Vaginal activity [1]: 21 | RHA (Rattus norvegicus): 2.3% | Activity [4]: 7 | Vaginal activity [2]: 0.42 | Uterotropic activity [3]: 0
Structure (SMILES): CCOC(=O)[C@H]1C[C@H](O)[C@@]2(C)CC[C@@H]3c4ccc(O)cc4CC[C@H]3[C@H]12

RHA (Rattus norvegicus): 71%
Structure (SMILES): CCOC(=O)C[C@H]1C[C@H](O)[C@@]2(C)CC[C@@H]3c4ccc(O)cc4CC[C@H]3[C@H]12

Vaginal activity [1]: 21 | RHA (Rattus norvegicus): 106% | Uterotropic activity [5]: 0.07 | Vaginal activity [2]: 0.42 | Uterotropic activity [3]: 6.5
Structure (SMILES): COC(=O)C[C@H]1C[C@]2(C)[C@@H](O)CC[C@H]2[C@@H]2CCc3cc(O)ccc3[C@@H]12

RHA (Rattus norvegicus): 248%
Structure (SMILES): COC(=O)CC[C@H]1C[C@H](O)[C@@]2(C)CC[C@@H]3c4ccc(O)cc4CC[C@H]3[C@H]12

RHA (Rattus norvegicus): 0.4%
Structure (SMILES): CC(C)OC(=O)[C@H]1C[C@H](O)[C@@]2(C)CC[C@@H]3c4ccc(O)cc4CC[C@H]3[C@H]12

RHA (Rattus norvegicus): 4.5%
Structure (SMILES): C[C@]12CC[C@@H]3c4ccc(O)cc4CC[C@H]3[C@@H]1[C@@H](C(=O)OCCF)C[C@@H]2O
